# Data from PMC2854012 (Cancer chemotherapy and pharmacology, 2009).
# pIC50: −log10 of the molar value. Entries after “also recorded” stand apart in the source; their conditions may differ.
# How the values were obtained:
# [1] = system: insulin-stimulated glucose transport; details: cited from earlier work
# [2] = Plasma pharmacokinetics of UCN-01 in patients; format: in vivo, human
# Method in brief: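 Heparinized blood drawn in cycle 1 before dosing, 12, 24, 48 and 72 h after infusion start, and 12, 24 and 48 h after infusion end. Cycle 2 sampled pre-dose, at 36 h and 24 h post-end. Plasma spun 1200 x g, 5 min, 4°C, stored -80°C; assayed by HPLC-UV. Noncompartmental analysis: Cmax by inspection; λz from ≥3 terminal points; t1/2 = 0.693/λz; linear-trapezoidal AUC extrapolated by Ct/λz; CL = dose/AUC.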
# [3] = system: patients with advanced malignancies; assay: Phase I safety and toxicity, DLT and MTD of UCN-01 with prednisone; format: in vivo, human
# Method in brief: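 Open-label single-arm escalation with 3-6 patients per level. Test compound by continuous IV infusion, 72 h (days 3-5) in cycle 1, then 36 h from day 3; levels 17, 24, 34 mg/m2/24 h. Oral glucocorticoid 60 mg/m2/day, days 1-5; 28-day cycles. Graded by NCI CTC v2.0. DLT: grade 3-4 non-hematologic (separate hyperglycemia rules), grade 4 granulocytopenia or thrombocytopenia. MTD: ≤1 of 6 with DLT.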
# [4] = system: patients with advanced malignancies; assay: Tumor response by RECIST in the phase I trial of UCN-01 with prednisone; format: in vivo, human; details: 15 patients
# Method in brief: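 Tumor response assessed radiographically every two cycles by RECIST. Patients received continuous IV test compound (72 h in cycle 1, 36 h thereafter) plus oral glucocorticoid 60 mg/m2/day on days 1-5, in 28-day cycles.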
# protein kinase C = details: cited from earlier work
# [5] = system: patients with refractory neoplasms; details: cited from earlier work
# [6] = 15 patients, 55 courses, with prednisone
# [7] = drug-related adverse events, 15 patients, all dose levels
compound,measurement,setting,value
CN[C@@H]1C[C@H]2O[C@@](C)([C@@H]1OC)n1c3ccccc3c3c4c(c5c6ccccc6n2c5c31)C(=O)NC4 [Staurosporine],effect on insulin-stimulated glucose transport,[1],inhibit insulin-stimulated glucose transport
"CN[C@@H]1C[C@H]2O[C@@](C)([C@@H]1OC)n1c3ccccc3c3c4c(c5c6ccccc6n2c5c31)C(=O)N[C@@H]4O [UCN-01, 7-hydroxy staurosporine]",Clearance Mean,"[2]; cycle 1, 72-h IV infusion, UCN-01 17 mg/m^2/24 h, with prednisone",5.4 mL/h/m^2
same,Clearance Mean,"[2]; cycle 1, 72-h IV infusion, UCN-01 24 mg/m^2/24 h, with prednisone",3.1 mL/h/m^2
same,Clearance Mean,"[2]; cycle 1, 72-h IV infusion, UCN-01 34 mg/m^2/24 h, with prednisone",4.2 mL/h/m^2
same,half-life,"[2]; human, plasma, intravenous, half-life, at the MTD, with prednisone",~18.8 days
same,Cmax,"[2]; human, plasma, intravenous, mean Cmax, at the MTD, with prednisone",~12000 ng/mL
same,AUC(0-inf),"[2]; human, plasma, iv, AUCinf Mean, cycle 1, 72-h IV infusion, UCN-01 17 mg/m^2/24 h, with prednisone",3130 µg·h/mL
same,Cmax,"[2]; human, plasma, iv, Cmax Mean, cycle 1, 72-h IV infusion, UCN-01 17 mg/m^2/24 h, with prednisone",10000 ng/mL
same,clearance,"[2]; range over all dose levels (17, 24 and 34 mg/m^2/24 h x 72 h)",2.13−5.47 mL/h/m^2
same,cumulative toxicities,[3]; [6],no cumulative toxicities
same,grade 4 adverse events,[3]; [6],no grade 4 adverse events
same,patients developing some grade of hyperglycemia,"[3]; 15 patients, with prednisone",All patients
same,"MTD and recommended phase II dose, cycle 2 and beyond","[3]; CIV over 36 h, with prednisone 60 mg/m^2/day for 5 days every cycle",36 mg/m^2/cycle
same,reduction in the maximum dose of UCN-01 that could be safely administered,[3]; combination with prednisone versus single agent on the same schedule,44%
same,DLTs,"[3]; dose level 2 (72 mg/m^2 total dose over 72 h for cycle 1 followed by 36 mg/m^2/cycle), six patients",without any DLTs
same,"grade 3 hyperglycemia, patients",[3]; dose level 3 (102 mg/m^2 total dose over 72 h for cycle 1 followed by 51 mg/m^2/cycle),three
same,"DLT: grade 3 hypophosphatemia during cycle 1, patients","[3]; dose level 3 (102 mg/m^2 total dose over 72 h for cycle 1 followed by 51 mg/m^2/cycle), six patients",Two of the six patients
same,"Anemia grade 2, No. of patients",[3]; [7],2 (1)
same,"Headache grade 2, No. of patients",[3]; [7],2 (1)
same,"Hyperglycemia grade 2, No. of patients",[3]; [7],2 (9)
same,"Hypoalbuminemia grade 2, No. of patients",[3]; [7],2 (2)
same,"Hyponatremia grade 3, No. of patients",[3]; [7],3 (1)
same,"Hypophosphatemia grade 2, No. of patients",[3]; [7],2 (6)
same,"Hypophosphatemia grade 3, No. of patients",[3]; [7],3 (4)
same,"Leucopenia grade 2, No. of patients",[3]; [7],2 (1)
same,"Leucopenia grade 3, No. of patients",[3]; [7],3 (1)
same,"Neutropenia grade 2, No. of patients",[3]; [7],2 (1)
same,"Rash/desquamation grade 2, No. of patients",[3]; [7],2 (1)
same,"Visual (photophobia) grade 2, No. of patients",[3]; [7],2 (1)
same,"MTD and recommended phase II dose, cycle 1","[3]; total dose CIV over 72 h, with prednisone 60 mg/m^2/day for 5 days every cycle",72 mg/m^2
same,GI toxicity,[3]; with prednisone,did not observe any significant GI toxicity
same,pulmonary toxicity,[3]; with prednisone,did not observe any pulmonary toxicity
same,patients with stable disease for longer than two cycles,[4],five
same,response as defined by RECIST criteria,[4],No objective responses; also recorded: None of the 15 patients had a response
same,pIC50,protein kinase C,7.52 to 8.40
same,toxicity at the dose level above the single-agent MTD,[5]; 159 mg/m^2 over 72 h,grade 4 hyperglycemia and vomiting
same,"MTD, single agent, cycle 1","[5]; over 72h, same schedule",127.5 mg/m^2
same,duration of prolonged disease stabilization,[5]; patient with alk-positive anaplastic large-cell lymphoma,> 2.5 years
same,partial response,[5]; patient with melanoma,One partial response
same,"""free"" UCN-01 levels at the end of infusion","[5]; supernatant of ultracentrifuged plasma, 24 mg/m^2/day for 3 days",200 to 600 nmol/L
same,"MTD, single agent, subsequent cycles",[5]; total dose administered over 36 h,63 mg/m^2
